Measurements published in ChEMBL document CHEMBL1629527, “In vitro antifungal activities of bis(alkylpyridinium)alkane compounds against pathogenic yeasts and molds” (Antimicrob Agents Chemother, 2010).

Assays:
Cryptococcus neoformans [1] = assay: Antifungal activity against Cryptococcus neoformans after 24 to 72 hrs by broth microdilution method; type: functional
Summary of the method: (§1)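 Broth microdilution MIC per CLSI M27-A3 (yeasts) or M38-A2 (molds). RPMI 1640 with L-glutamine, without bicarbonate, buffered to pH 7.0 with 0.165 M MOPS. Final test range for the compounds was 0.175–87.5 μM. Incubation at 35°C with visual reading at 24–72 h. MIC was the lowest concentration giving 100% inhibition versus the growth control (azoles 50% or 100%, by organism). Each isolate was run in duplicate in two independent experiments.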

[2] = tested on: Cryptococcus gattii species complex; assay: Antifungal activity against Cryptococcus gattii after 24 to 72 hrs by broth microdilution method; type: functional, Cryptococcus bacillisporus; summary of the method: as §1
Candida tropicalis [3] = assay: Antifungal activity against Candida tropicalis after 48 to 72 hrs; type: functional
Summary of the method: (§2)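 MFC: after the MIC read, 30-μl aliquots from each well without visible growth were plated onto Sabouraud dextrose agar and incubated at 35°C. Reading was at 48–72 h for yeasts and up to 7 days for molds. MFC was the lowest concentration with no colonies.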

Nakaseomyces glabratus [4] = assay: Antifungal activity against Candida glabrata after 48 to 72 hrs; type: functional; summary of the method: as §2
Candida parapsilosis [5] = assay: Antifungal activity against Candida parapsilosis after 48 to 72 hrs; type: functional; summary of the method: as §2
Pichia kudriavzevii [6] = assay: Antifungal activity against Candida krusei after 48 to 72 hrs; type: functional; summary of the method: as §2
Candida dubliniensis [7] = assay: Antifungal activity against Candida dubliniensis after 48 to 72 hrs; type: functional; summary of the method: as §2
Clavispora lusitaniae [8] = assay: Antifungal activity against Candida lusitaniae after 48 to 72 hrs; type: functional; summary of the method: as §2
[9] = tested on: Cryptococcus gattii species complex; assay: Antifungal activity against Cryptococcus gattii after 48 to 72 hrs; type: functional, Cryptococcus bacillisporus; summary of the method: as §2
[10] = Toxicity against human erythrocytes assessed as hemolysis; type: cell-based, Erythrocyte
Rhizopus arrhizus [11] = assay: Antifungal activity against Rhizopus oryzae 05-203111 after 48 to 72 hrs; type: functional
Summary of the method: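 After the broth microdilution MIC read, suspension from every well without visible growth was plated onto Sabouraud dextrose agar and incubated at 35°C, up to 7 days for molds. MFC was taken as the lowest drug concentration with no colonies.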

Pichia kudriavzevii [12] = assay: Antifungal activity against Candida krusei after 24 to 72 hrs by broth microdilution method; type: functional; summary of the method: as §1
Candida dubliniensis [13] = assay: Antifungal activity against Candida dubliniensis after 24 to 72 hrs by broth microdilution method; type: functional; summary of the method: as §1
[14] = tested on: Meyerozyma guilliermondii; assay: Antifungal activity against Candida guilliermondii after 24 to 72 hrs by broth microdilution method; type: functional; summary of the method: as §1
Aspergillus flavus [15] = assay: Antifungal activity against Aspergillus flavus ATCC 204304 after 48 to 72 hrs; type: functional; summary of the method: as §2
Exophiala spinifera = assay: Antifungal activity against Exophiala spinifera 03-200803 after 24 to 72 hrs by broth microdilution method; type: functional
Summary of the method: (§3)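 Mold isolates subcultured on potato dextrose agar, then tested by CLSI M38-A2 broth microdilution in RPMI 1640 (L-glutamine, no bicarbonate) buffered to pH 7.0 with 0.165 M MOPS. Compounds were dissolved in water and tested at a final 0.175–87.5 μM. Plates were incubated at 35°C. MIC was read visually as the lowest concentration giving 100% inhibition versus the growth control. Each isolate was run in duplicate in two independent experiments.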

Fusarium solani = assay: Antifungal activity against Fusarium solani 04-203102 after 24 to 72 hrs by broth microdilution method; type: functional; summary of the method: as §3
Rhizopus arrhizus [16] = assay: Antifungal activity against Rhizopus oryzae 05-203111 after 24 to 72 hrs by broth microdilution method; type: functional; summary of the method: as §3
Aspergillus fumigatus [17] = assay: Antifungal activity against Aspergillus fumigatus 05-203114 after 24 to 72 hrs by broth microdilution method; type: functional; summary of the method: as §1
Aspergillus flavus [18] = assay: Antifungal activity against Aspergillus flavus ATCC 204304 after 24 to 72 hrs by broth microdilution method; type: functional; summary of the method: as §1
Aspergillus flavus [19] = assay: Antifungal activity against Aspergillus flavus 05-203758 after 24 to 72 hrs by broth microdilution method; type: functional; summary of the method: as §1
Aspergillus terreus = assay: Antifungal activity against Aspergillus terreus 05-202844 after 24 to 72 hrs by broth microdilution method; type: functional; summary of the method: as §1
Lomentospora prolificans = assay: Antifungal activity against Scedosporium prolificans 05-203060 after 24 to 72 hrs by broth microdilution method; type: functional; summary of the method: as §3
Scedosporium apiospermum = assay: Antifungal activity against Scedosporium apiospermum 05-203100 after 24 to 72 hrs by broth microdilution method; type: functional; summary of the method: as §3
[20] = tested on: Cunninghamella bertholletiae; assay: Antifungal activity against Cunninghamella bertholletiae 99-12187 after 24 to 72 hrs by broth microdilution method; type: functional; summary of the method: as §1
Lichtheimia corymbifera = assay: Antifungal activity against Absidia corymbifera 04-200170 after 24 to 72 hrs by broth microdilution method; type: functional; summary of the method: as §1
Aspergillus fumigatus [21] = assay: Antifungal activity against Aspergillus fumigatus ATCC 204305 after 24 to 72 hrs by broth microdilution method; type: functional; summary of the method: as §1
[22] = tested on: Cryptococcus gattii species complex; assay: Antifungal activity against Cryptococcus gattii 05-200122 after 24 to 72 hrs by broth microdilution method; type: functional, Cryptococcus bacillisporus; summary of the method: as §1
Cryptococcus neoformans [23] = assay: Antifungal activity against Cryptococcus neoformans 05-202523 after 24 to 72 hrs by broth microdilution method; type: functional; summary of the method: as §1
Candida tropicalis [24] = assay: Antifungal activity against Candida tropicalis 04-202361 after 24 to 72 hrs by broth microdilution method; type: functional; summary of the method: as §1
Nakaseomyces glabratus [25] = assay: Antifungal activity against Candida glabrata 04-202345 after 24 to 72 hrs by broth microdilution method; type: functional; summary of the method: as §1
Candida parapsilosis [26] = assay: Antifungal activity against Candida parapsilosis 04-202398 after 24 to 72 hrs by broth microdilution method; type: functional; settings: Lodderomyces parapsilosis; summary of the method: as §1
Pichia kudriavzevii [27] = assay: Antifungal activity against Candida krusei 04-202328 after 24 to 72 hrs by broth microdilution method; type: functional; summary of the method: as §1
Pichia kudriavzevii [28] = assay: Antifungal activity against Candida krusei ATCC 6258 after 24 to 72 hrs by broth microdilution method; type: functional; summary of the method: as §1
Candida albicans [29] = assay: Antifungal activity against Candida albicans ATCC 10231 after 24 to 72 hrs by broth microdilution method; type: functional; summary of the method: as §1
Candida albicans [30] = assay: Antifungal activity against Candida albicans ATCC 90028 after 24 to 72 hrs by broth microdilution method; type: functional; summary of the method: as §1
Clavispora lusitaniae [31] = assay: Antifungal activity against Candida lusitaniae after 24 to 72 hrs by broth microdilution method; type: functional; summary of the method: as §1
[32] = Antifungal activity against Exophiala jeanselmei 03-200268 after 24 to 72 hrs by broth microdilution method; type: functional; summary of the method: as §1

MIC (Cryptococcus neoformans [1]): 2.41 µg/mL | MIC50 (Cryptococcus neoformans [1]): 1.48 µg/mL | MIC90 (Cryptococcus neoformans [1]): 5.91 µg/mL | MIC [2]: 1.06 µg/mL | MIC50 [2]: 0.75 µg/mL | MIC90 [2]: 1.48 µg/mL | MIC (Pichia kudriavzevii [12]): 2.25 µg/mL | MIC50 (Pichia kudriavzevii [12]): 2.96 µg/mL | MIC90 (Pichia kudriavzevii [12]): 5.91 µg/mL | MIC (Candida dubliniensis [13]): 0.805 µg/mL | MIC50 (Candida dubliniensis [13]): 0.75 µg/mL | MIC90 (Candida dubliniensis [13]): 0.75 µg/mL | MIC [14]: 0.569 µg/mL | MIC50 [14]: 0.38 µg/mL | MIC90 [14]: 0.75 µg/mL | MIC (Exophiala spinifera): 0.37 µg/mL | MIC (Fusarium solani): 47.3 µg/mL | MIC (Rhizopus arrhizus [16]): 1.48 µg/mL | MIC (Aspergillus fumigatus [17]): 47.3 µg/mL | MIC (Aspergillus flavus [18]): 23.7 µg/mL | MIC (Aspergillus flavus [19]): 47.3 µg/mL | MIC (Aspergillus terreus): 5.9 µg/mL | MIC (Lomentospora prolificans): 1.48 µg/mL | MIC (Scedosporium apiospermum): 2.96 µg/mL | MIC [20]: 47.3 µg/mL | MIC (Lichtheimia corymbifera): > 47.3 µg/mL | MIC (Aspergillus fumigatus [21]): 47.3 µg/mL | MIC [22]: 0.74 µg/mL | MIC (Cryptococcus neoformans [23]): 47.3 µg/mL | MIC (Candida tropicalis [24]): 0.74 µg/mL | MIC (Nakaseomyces glabratus [25]): 1.48 µg/mL | MIC (Candida parapsilosis [26]): 47.3 µg/mL | MIC (Pichia kudriavzevii [27]): 11.8 µg/mL | MIC (Pichia kudriavzevii [28]): 5.9 µg/mL | MIC (Candida albicans [29]): 1.48 µg/mL | MIC (Candida albicans [30]): 1.48 µg/mL | MIC (Clavispora lusitaniae [31]): 0.86 µg/mL | MIC50 (Clavispora lusitaniae [31]): 0.75 µg/mL | MIC90 (Clavispora lusitaniae [31]): 1.48 µg/mL | MIC [32]: 1.48 µg/mL
Structure (SMILES): CCCCCc1cc[n+](CCCCCCCCCCCC[n+]2ccc(CCCCC)cc2)cc1.[Cl-].[Cl-]
MFC50 (Candida tropicalis [3]): 0.75 µg/mL | MFC90 (Candida tropicalis [3]): 0.75 µg/mL | MFC (Candida tropicalis [3]; Candida tropicalis): 0.38 µg/mL | MFC50 (Nakaseomyces glabratus [4]): 1.48 µg/mL | MFC90 (Nakaseomyces glabratus [4]): 1.48 µg/mL | MFC (Nakaseomyces glabratus [4]; Nakaseomyces glabratus): 0.38 µg/mL | MFC50 (Candida parapsilosis [5]): >47 µg/mL | MFC90 (Candida parapsilosis [5]): >47 µg/mL | MFC (Candida parapsilosis [5]; Lodderomyces parapsilosis): > 47 µg/mL | MFC50 (Pichia kudriavzevii [6]): 2.96 µg/mL | MFC90 (Pichia kudriavzevii [6]): 5.91 µg/mL | MFC (Pichia kudriavzevii [6]; Pichia kudriavzevii): 0.38 µg/mL | MFC50 (Candida dubliniensis [7]): 0.75 µg/mL | MFC90 (Candida dubliniensis [7]): 1.48 µg/mL | MFC (Candida dubliniensis [7]; Candida dubliniensis): 0.75 µg/mL | MFC50 (Clavispora lusitaniae [8]): 1.48 µg/mL | MFC90 (Clavispora lusitaniae [8]): 1.48 µg/mL | MFC (Clavispora lusitaniae [8]; Clavispora lusitaniae): 0.75 µg/mL | MFC50 [9]: 1.48 µg/mL | MFC90 [9]: 1.48 µg/mL | MFC ([9]; Cryptococcus gattii species complex): 0.75 µg/mL | HC50 [10]: > 129 µM | IC50 [10]: > 48 µM | MFC (Rhizopus arrhizus [11]): 5.9 µg/mL | MFC (Aspergillus flavus [15]): 47.3 µg/mL
